From article PMC4423566 (Nature communications, 2015)
Square brackets hold non-standard residues; d marks the D form. Peptide text beside a SMILES is read from it. * marks the point of attachment. X1 = CC(=O)N[C@@H]1[C@@H](O[C@@H]2O[C@H](CO)[C@H](O)[C@H](O)[C@H]2O)[C@@H](O)[C@@H](CO[C@@H]2O[C@H](CO)[C@@H](O[C@@H]3O[C@H](CO)[C@H](O)[C@H](O[C@]4(C(=O)O)C[C@H](O)[C@@H](NC(C)=O)[C@H]([C@H](O)[C@H](O)CO)O4)[C@H]3O)[C@H](O[C@@H]3O[C@@H](C)[C@@H](O)[C@@H](O)[C@@H]3O)[C@H]2NC(C)=O)O[C@@H]1*; Phe(4-CH2SO3H) = N[C@@H](Cc1ccc(CS(=O)(=O)O)cc1)C(=O)O; Mca = COc1ccc2c(CC(=O)*)cc(=O)oc2c1

How the values were obtained:
P-selectin [1] = conditions: P-selectin inhibitor; cited from earlier work
[2] = test system: human platelet-monocyte aggregation; conditions: cited from earlier work
mouse P-selectin = mouse P-selectin (Mus musculus, UniProt Q01102); test: Biacore binding assay, mouse P-selectin; conditions: printed as fold lower
[3] = test system: leukocyte rolling and arrest on substrates coated with ICAM-1 and E-selectin; test: In vitro flow assay on ICAM-1/E-selectin substrate under shear; format: cell-based, human; conditions: concentrations as high as 30 μM
Method in brief: (§1)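 Aminosilanized glass was coated with human ICAM-1-Fc plus P- or E-selectin-Fc (5 μg/mL, 1 h). Human blood cells from healthy donors were density-separated and suspended in HEPES-buffered salt solution. Cells were exposed 10 min to PBS or test compound (up to 30 μM), then perfused at 2 dynes/cm2. Video ran 2 min at 7.5 frames/s. Centroids were tracked over 10 s; < 1 μm/s counted as arrested; capture and rolling velocity scored.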

[4] = molecular target: human L-selectin Fc chimera (Homo sapiens, UniProt P14151); test: Flow cytometry, L-selectin Fc chimera binding to human U937; format: cell-based; conditions: read-out: IC50, inhibition of PSGL-1/L-selectin interactions; human leukocytes (human U937)
L-Sel-Ig = test: Biacore binding assay, L-selectin
Method in brief: (§2)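 Biotinylated test glycopeptide was captured on a streptavidin-coated sensor chip at low (< 5 RU) or high (60 RU) density. P-, L- or E-selectin-Ig was applied at 2.5–60 μg/mL. Kinetic parameters were fitted to a 1:1 binding model. Affinity relative to P-Sel-Ig was estimated by comparing binding at the two capture densities.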

[5] = test system: platelet-leukocyte aggregate formation; test: Platelet-leukocyte aggregates in human whole blood, dual-label flow cytometry; format: cell-based; conditions: 40 μM, PAR1-activating peptide
Method in brief: (§3)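 Anticoagulated whole blood was treated with 40 μM test compound at room temperature. Stimulation used PAR1-activating peptide 40 μM (human) or PAR4-activating peptide 200 μM (mouse). Staining was anti-CD42a-PE/anti-CD45-APC (human) or anti-CD41-PE/anti-CD45-APC (mouse). CD45+ neutrophils and monocytes were gated by side scatter and scored as % platelet-positive. Saline and anti-CD62P (5 μg/mL) were controls. Samples were run in triplicate.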

[6] = Temperature- and pH-dependent stability by RP-HPLC; format: physicochemical
E-selectin Fc chimera = test: Flow cytometry, E-selectin Fc chimera binding to leukocytes; format: cell-based, human and mouse; conditions: GSnP-6 0 - 30 μM
Method in brief: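 Cells were heparinized mouse blood (cardiac puncture), citrated human blood, or cultured U937. They were incubated with test compound (0–30 μM) and species-matched selectin Fc chimera (2 μg/mL), then PE anti-Fc (1:100). Read-out was flow-cytometric MFI, expressed as percent inhibition versus PBS control, in triplicate. KPL1 and 4RA10 anti-PSGL-1 antibodies served as specificity checks.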

[7] = test system: platelet-neutrophil binding and platelet aggregation in venules; test: TNF-α-induced venular inflammation, cremaster intravital microscopy; format: in vivo; conditions: 3 hr after TNF-α; GSnP-6 4 μmol/kg IV, antibody 75 μg/mouse IV
Method in brief: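 Male C57BL/6 mice, 6–8 weeks old, received intrascrotal TNF-α (0.5 μg) 3 h before cremaster preparation. Just before imaging, test compound (4 μmol/kg), anti-CD62P or saline was given via jugular cannula. Labels were Dylight 649 anti-CD42b (platelets) and Alexa 488 anti-Gr-1 (neutrophils). Venules 30–45 μm (8–10/mouse, 5 mice) were imaged over 2 min. Platelet signal was taken as AUC normalized to vessel area, reported as median integrated fluorescence.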

[8] = test system: leukocyte rolling in cremaster venules; test: Intravital microscopy of mouse cremaster, leukocyte rolling; format: in vivo; conditions: 4 μmol/kg IV
Method in brief: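 Mice under IP ketamine/xylazine/atropine were kept on a 37°C blanket. Test compound (4 μmol/kg in saline) or saline was given through a jugular cannula. The cremaster was superfused with bicarbonate-buffered saline (5% CO2 in N2). Venules 30–40 μm were viewed 15–25 min post-surgical stimulation, seven per mouse. Velocities of 5–10 rolling leukocytes per venule were tracked over 2 s; mean and median were taken.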

[9] = test system: platelet-leukocyte aggregate formation; test: Platelet-leukocyte aggregates in mouse whole blood, dual-label flow cytometry; format: cell-based; conditions: 40 μM, PAR4-activating peptide
Method in brief: as §3

E-Sel-Ig = test: Biacore binding assay, E-selectin
Method in brief: as §2

P-selectin [10] = test: Microarray binding of glycopeptide mimics to selectin-Ig chimeras; parameters: species or system human and mouse; conditions: selectin-Ig chimeras 5-20 μg/mL, Alexa-488 anti-human IgG
[11] = test system: human neutrophil and monocyte rolling and arrest on ICAM-1/P-selectin substrate; test: In vitro flow assay on ICAM-1/P-selectin substrate under shear; format: cell-based
Method in brief: as §1

human P-selectin = human P-selectin (Homo sapiens, UniProt P16109); test: Biacore binding assay, human P-selectin; conditions: from Kd 22 nM
[12] = Biacore, compared with P-selectin
[13] = fold lower, densities < 5 RU vs 60 RU

## O=C(O)c1c(O)c(Cc2ccc(Cl)cc2)nc2c3c(ccc12)CCCC3 [PSI-697]
P-selectin [1]
  Kd: ~200 µM
[2]
  inhibition of human platelet-monocyte aggregation (in words): only weakly inhibits

## COc1ccc2c(CC(=O)NCCCC[C@H](N)C(=O)N[C@@H](CCC(=O)O)C(=O)N[C@@H](Cc3ccc(CS(=O)(=O)O)cc3)C(=O)N[C@@H](CCC(=O)O)C(=O)N[C@@H](Cc3ccc(CS(=O)(=O)O)cc3)C(=O)N[C@@H](CC(C)C)C(=O)N[C@@H](CC(=O)O)C(=O)N[C@@H](Cc3ccc(CS(=O)(=O)O)cc3)C(=O)N[C@@H](CC(=O)O)C(=O)N[C@@H](Cc3ccccc3)C(=O)N[C@@H](CC(C)C)C(=O)N3CCC[C@H]3C(=O)N[C@@H](CCC(=O)O)C(=O)N[C@H](C(=O)N[C@@H](CCC(=O)O)C(=O)N3CCC[C@H]3C(=O)N[C@@H](CC(C)C)C(=O)O)[C@@H](C)O[C@H]3O[C@H](CO[C@@H]4O[C@H](CO)[C@@H](O[C@@H]5O[C@H](CO)[C@H](O)[C@H](O[C@]6(C(=O)O)C[C@H](O)[C@@H](NC(C)=O)[C@H]([C@H](O)[C@H](O)CO)O6)[C@H]5O)[C@H](O[C@@H]5O[C@@H](C)[C@@H](O)[C@@H](O)[C@@H]5O)[C@H]4NC(C)=O)[C@H](O)[C@H](O[C@@H]4O[C@H](CO)[C@H](O)[C@H](O)[C@H]4O)[C@H]3NC(C)=O)cc(=O)oc2c1 [GSnP-6] (H-K(Mca)E[Phe(4-CH2SO3H)]E[Phe(4-CH2SO3H)]LD[Phe(4-CH2SO3H)]DFLPET(X1)EPL-OH; N-terminus and C-terminus assumed)
Mouse P-selectin
  Kd to murine P-selectin relative to human P-selectin: ~ 9 fold
[3]
  leukocyte rolling and arrest on ICAM-1 and E-selectin (in words): did not perturb
[4]
  IC50: ~30 µM
L-Sel-Ig; [12]
  binding to L-selectin (in words): lower affinity
L-Sel-Ig; [13]
  affinity of L-Sel-Ig for immobilized GSnP-6 relative to P-Sel-Ig: ~ 25 fold
[5]
  inhibition of platelet-monocyte aggregate formation: 72%
  inhibition of platelet-neutrophil aggregate formation: 65%
[6]; pH 5, T = 37°C
  stability at low pH: without observed degradation products
[6]; pH 7.5, T = 60°C
  stability at high temperature: without observed degradation products
E-selectin Fc chimera
  inhibition of E-selectin interactions (in words): not observed
[7]
  platelet accumulation, median integrated platelet fluorescence (in words): limited platelet signal
  platelet aggregation and platelet-PMN binding (in words): significantly reduced
[8]
  increase in median rolling velocities vs saline: 2 fold
[8]; 15-25 min after surgical stimulation
  mean leukocyte rolling velocity: 74.9 ± 3.4 μm/s
[9]
  inhibition of platelet-monocyte aggregate formation: 47%
  inhibition of platelet-neutrophil aggregate formation: 42%
E-Sel-Ig; [12]
  binding to E-selectin (in words): lower affinity
E-Sel-Ig; [13]
  affinity of E-Sel-Ig for immobilized GSnP-6 relative to P-Sel-Ig: ~ 25 fold
P-selectin [10]
  microarray binding to P-selectin (in words): bound to P-selectin more strongly than to E- or L-selectin
[11]; 6 μM, human neutrophils and monocytes
  inhibition of rolling and arrest: 80%
[11]; read-out: IC50, inhibition of neutrophil capture in shear flow, human neutrophils, 2 dynes/cm^2
  IC50: 5 µM
Human P-selectin
  experimental interaction energy with P-selectin: -43.9 kJ/mol
